According to ChEMBL document CHEMBL4428106, “Synthesis, biological evaluation and molecular docking study of N-arylbenzo[d]oxazol-2-amines as potential α-glucosidase inhibitors” (Bioorg Med Chem, 2016):

Assays:
[1] = Inhibition of baker's yeast alpha-glucosidase using p-nitrophenyl-alpha D-glucopyranoside as substrate preincubated for 15 mins followed by substrate addition measured after 30 mins by spectrophotometric analysis; set-up: species or system Saccharomyces cerevisiae
Summary of the method: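 Enzyme 0.1 U/mL preincubated with test compounds at various concentrations (DMSO, final 5% v/v) in 0.1 M phosphate buffer pH 6.8, 37 C, 15 min; 1.25 mM p-nitrophenyl α-D-glucopyranoside then added, 30 min at 37 C; absorbance read at 405 nm. DMSO-only control; triplicates. % inhibition = (1-∆Asample/∆Acontrol)*100; IC50 = concentration giving 50% inhibition.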

[2] = Non-competitive inhibition of baker's yeast alpha-glucosidase using p-nitrophenyl-alpha D-glucopyranoside as substrate preincubated for 15 mins followed by substrate addition measured after 30 mins by Lineweaver-Burk plot analysis; set-up: species or system Saccharomyces cerevisiae
Summary of the method: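 Kinetics: inhibitor at 0, 10, 20, 30, 40 and 50 μM against p-nitrophenyl α-D-glucopyranoside at 0.25, 0.5, 1 and 2 mM. Inhibition type assigned from Lineweaver-Burk plots (changes in Vmax and Km); Ki estimated from replot of slope versus inhibitor concentration.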

Saccharomyces cerevisiae = experiment: Potency index, ratio of acarbose IC50 to compound IC50 for baker's yeast alpha-glucosidase

Row | SMILES | IC50 [1] [µM] | Ki [2] [µM] | Ratio IC50 (Saccharomyces cerevisiae)
1 | c1ccc(Nc2nc3ccccc3o2)cc1 | > 200 |  | 
2 | CCOc1ccccc1Nc1nc2ccccc2o1 | 65 |  | 
3 | Cc1ccccc1Nc1nc2ccccc2o1 | > 200 |  | 
4 | Fc1ccc(Nc2nc3ccccc3o2)cc1 | 68.4 |  | 
5 | Cc1ccc(Nc2nc3ccccc3o2)c(C)c1 | > 200 |  | 
6 | Cc1cccc(Nc2nc3ccccc3o2)c1 | > 200 |  | 
7 | FC(F)(F)c1cccc(Nc2nc3ccccc3o2)c1 | 120 |  | 
8 | CCOc1ccc(Nc2nc3ccccc3o2)cc1 | > 200 |  | 
9 | Cc1ccc(Nc2nc3ccccc3o2)cc1 | > 200 |  | 
10 | COc1ccc(Nc2nc3ccccc3o2)cc1 | > 200 |  | 
11 | c1ccc(Oc2ccc(Nc3nc4ccccc4o3)cc2)cc1 | 32.5 | 31.3 | 25
12 | Clc1ccc(Nc2nc3ccccc3o2)cc1 | 80.4 |  | 
13 | Clc1ccc(Nc2nc3ccccc3o2)c(Cl)c1 | 44.4 |  | 
